This is a sample that favours compounds with a hit; in the whole collection about 2.7% have one here.
S100A4 MyoIIA – S100A4-myosin IIA interaction inhibition; P26447; S100A4/TAMRA-MyoIIA peptide fluorescence polarization; inhibition, % at 10.7 µM; actives 0.14% (n = 360,000); AID 652163;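 active = mean inhibition of at least 70% across replicates, with every replicate also reaching that level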
Target sequence (P26447 whole entry, looked up): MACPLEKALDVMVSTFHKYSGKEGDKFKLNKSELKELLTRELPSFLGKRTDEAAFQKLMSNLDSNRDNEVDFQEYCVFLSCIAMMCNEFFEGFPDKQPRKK
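Compound dosing: one dose per compound; test system: human S100A4 monomer with TAMRA-labelled myosin IIA peptide; probe or stimulus: TAMRA-labelled myosin IIA heavy-chain peptide probe, 5 nM; medium: HEPES buffer with Ca2+, pH 7.2; schedule: 5 min incubation before reading; benchmarks: neutral control DMSO, positive control TFP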
E-selectin induc – E-selectin induction on HUVECs; P16581; HUVEC E-selectin immunofluorescence imaging; normalized: neutral wells 0, TNF-alpha wells 100; activation, % at 7.58 µM; actives 0.37% (n = 260,000);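 active = mean E-selectin-positive cell signal at least 10% of the positive control, reached in at least 60% of replicates, without over 20% cell loss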
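assay system = HUVEC, human umbilical vein endothelial cells | input = 3,000 HUVEC seeded per well | medium = EGM-2 growth medium on 0.1% gelatin-coated wells | dosing = one compound dose added by pin transfer | signal = immunofluorescence imaging | read-out basis = % PE-positive cells | control set = TNF-alpha, DMSO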
HIV Env fusion – inhibitors of HIV Env-mediated cell fusion; HeLa-JRFL Env/CEM21 cell fusion, luciferase; inhibition, % at 12.3 µM; actives 1.1% (n = 360,000); AID 651610;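 active = mean replicate inhibition score of at least 50 and every replicate individually at or above 50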;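 also: 0% = plate neutral controls and 100% = maraviroc near 300 nM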
F508del corr – CFTR F508del correction in bronchial cells. CFBE cells, YFP halide quenching; stimulated with forskolin plus potentiator P3; % fluorescence drop versus neutral controls. activity (quench increase), % at 7.58 µM. actives 0.36% (n = 350,000);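 active = mean added fluorescence quench of at least 8% versus neutral control, with both replicates also reaching 8%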;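 also: cells transiently co-express mutant CFTR-F508del with the halide-sensitive YFP; corrector assay measuring rescue of mutant channel to the surface after 24 h compound exposure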
FGF22 binding – shifts melting point of recombinant human FGF22; Q9HCT0; recombinant FGF22 thermal shift, SYPRO orange fluorescence; percent of sucrose octasulfate shift, DMSO zero; activity (Tm shift, normalised), % at 9.99 µM; actives 1.5% (n = 340,000);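 active = mean Tm shift, scaled 0 neutral to 100 positive control, at about 1.3% or above, every replicate too, limit read from the data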
Target sequence (Q9HCT0 whole entry, looked up): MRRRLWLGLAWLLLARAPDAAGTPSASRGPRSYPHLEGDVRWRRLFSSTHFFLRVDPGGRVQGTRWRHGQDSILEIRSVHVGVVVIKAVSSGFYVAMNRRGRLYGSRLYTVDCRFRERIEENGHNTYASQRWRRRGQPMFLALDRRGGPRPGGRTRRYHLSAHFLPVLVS
Starred values were filed as active, the others as inactive; [ ] = remark or other dose.

For Cc1ccc2c(c1)c1c(n2CC(O)Cn2c(C)nc3ccccc32)CCCC1 (configuration not stated) the results were S100A4 MyoIIA 1, E-selectin induc 69*, HIV Env fusion -34, F508del corr 1 and FGF22 binding 0.
For COC(=O)C1=C(C)NC(=O)/C1=C\c1cc(C)n(-c2ccccc2)c1C the results were S100A4 MyoIIA -6, E-selectin induc 10, HIV Env fusion 5, F508del corr 0 and FGF22 binding 43*.
Screening CCN(CC)CCn1c(=N)n(CCOc2ccccc2)c2ccccc21 returned S100A4 MyoIIA 1 and HIV Env fusion 56*.
`Cc1noc(C)c1NC(=O)Nc1ccc2c(c1)C(=O)N([C@@H](C)CO)C[C@H](C)[C@@H](CN(C)CC1CCCCC1)O2` gave E-selectin induc -1, HIV Env fusion -5[16.7 µM] and F508del corr 2.
`COc1ccc(-c2coc3cc(O)cc(O)c3c2=O)cc1` gave S100A4 MyoIIA 0, E-selectin induc 1, HIV Env fusion -12, F508del corr -2 and FGF22 binding 2.2*.
CO[C@@H]1CN(C)C(=O)c2ccc(NC(=O)C3CCC3)cc2OC[C@H](C)N(Cc2nccs2)C[C@H]1C was read as S100A4 MyoIIA -13, E-selectin induc 0, F508del corr 0 and FGF22 binding 0.
Screening CCc1nc2sccc2c(=O)n1N returned S100A4 MyoIIA 7, E-selectin induc 3, HIV Env fusion -6, F508del corr 0 and FGF22 binding 43*.
COc1ccc(S(=O)(=O)N(C)C[C@@H]2Oc3ccc(N(C)C)cc3C(=O)N([C@H](C)CO)C[C@@H]2C)cc1 was read as S100A4 MyoIIA -2, HIV Env fusion 59*[16.7 µM], F508del corr -1 and FGF22 binding -1.
Screening O=Cc1ccccc1-n1cncn1 returned S100A4 MyoIIA -8, E-selectin induc 0, HIV Env fusion inconclusive, F508del corr 2 and FGF22 binding 0.
`Cc1ccccc1-n1c(=S)[nH]c2nc3c(cc2c1=O)COC(C)(C)C3` gave S100A4 MyoIIA -12, E-selectin induc 0, HIV Env fusion 14, F508del corr 0 and FGF22 binding 0.
Screening Cn1ncc(Br)c1C(=O)NC1CCCCCCC1 returned S100A4 MyoIIA -4, E-selectin induc 0, HIV Env fusion 11, F508del corr 2 and FGF22 binding 0.
`C[C@@H]1CN([C@H](C)CO)C(=O)Cc2cc(NC(=O)NC3CCCCC3)ccc2O[C@@H]1CN(C)S(=O)(=O)c1cccs1` gave S100A4 MyoIIA 0, E-selectin induc 0, HIV Env fusion 7[16.7 µM], F508del corr -1 and FGF22 binding 0.
For O=C(C1CCOCC1)N1C[C@H]2[C@@H](c3ccccc31)[C@@H](CO)N2Cc1ccc(Cl)cc1 the results were S100A4 MyoIIA -8, E-selectin induc 3, F508del corr 0 and FGF22 binding 0.
COc1ccc2c3c([nH]c2c1)[C@H](CO)N(Cc1cccc(Cl)c1)CC31CCN(C)CC1 was read as S100A4 MyoIIA 6, E-selectin induc 2, F508del corr 0 and FGF22 binding 0.
For CCCCCCc1nc2ccccc2c(=O)n1NC(=O)c1c(O)c2c(n(CC(C)C)c1=O)CCCC2 the results were HIV Env fusion 73*.
Screening CCOC(=O)c1c(-c2ccccc2Cl)cn2ccccc12 returned E-selectin induc -1 and HIV Env fusion -60.
`Cc1cccc(C(=O)Oc2ccccc2C2C[C@]3(C)CC(=O)NC3N2C(=O)c2cccc(C)c2)c1` (some centres not stated) gave HIV Env fusion 48*.
For C[C@H]1CCCCO[C@H](CN(C)Cc2ccc(C(F)(F)F)cc2)[C@@H](C)CN([C@@H](C)CO)C(=O)c2cc(NS(=O)(=O)c3ccc(F)cc3)ccc2O1 the results were S100A4 MyoIIA -4, E-selectin induc 0, HIV Env fusion 68*[16.7 µM], F508del corr 2 and FGF22 binding -1.
For Cc1nc2ccccc2c(=O)n1NC(=O)c1c(O)c2c(n(CC(C)C)c1=O)CCCC2 the results were HIV Env fusion 11.
CN(C)S(=O)(=O)c1ccc(C(=O)NCc2ccco2)cc1 was read as S100A4 MyoIIA -2, E-selectin induc 0, HIV Env fusion -10, F508del corr -2 and FGF22 binding 44*.
Screening Cc1nnc(SCC(=O)N2CCN(C(=O)c3ccco3)CC2)n1-c1ccccc1 returned S100A4 MyoIIA 0, E-selectin induc 5, HIV Env fusion -3, F508del corr -1 and FGF22 binding 43*.
O=C(/C=C/c1ccco1)N1CCCC(c2ccccc2)C1 (configuration not stated) was read as S100A4 MyoIIA -5, HIV Env fusion -94, F508del corr -3 and FGF22 binding 44*.
`C[C@@H]1CN([C@H](C)CO)S(=O)(=O)c2ccc(-c3ccncc3)cc2O[C@H]1CN(C)C(=O)C1CCC1` gave E-selectin induc 1, HIV Env fusion 19[16.7 µM] and F508del corr 2.
For COc1ccccc1S(=O)(=O)N[C@@H]1CC[C@H](CCn2cc(C3CCCCC3)nn2)O[C@@H]1CO the results were S100A4 MyoIIA -8, E-selectin induc 0, HIV Env fusion -3[16.7 µM], F508del corr 0 and FGF22 binding 0.
C[C@H]1CN([C@@H](C)CO)C(=O)c2cccc(NC(=O)c3ccncc3)c2O[C@@H]1CN(C)S(=O)(=O)c1ccccc1 was read as S100A4 MyoIIA -1, E-selectin induc 3, HIV Env fusion 4[16.7 µM], F508del corr -5 and FGF22 binding 0.
C[C@H]1CCCCO[C@@H](CN(C)Cc2ccc(C(F)(F)F)cc2)[C@@H](C)CN([C@@H](C)CO)C(=O)c2cc(NS(C)(=O)=O)ccc2O1 was read as E-selectin induc 0, HIV Env fusion 55*[16.7 µM], F508del corr -1 and FGF22 binding 0.
For CC(C)CC#Cc1cnc2c(c1)C(=O)N([C@@H](C)CO)C[C@@H](C)[C@@H](CN(C)S(=O)(=O)c1cn(C)cn1)O2 the results were S100A4 MyoIIA 11, E-selectin induc 1, HIV Env fusion -3[16.7 µM], F508del corr 3 and FGF22 binding 0.
Cc1ccc(OCC(=O)Nc2ccc(CN3CCCCC3)cc2)c(C)c1 was read as S100A4 MyoIIA -7, HIV Env fusion 6, F508del corr 8.3* and FGF22 binding 0.
For O=C(NC1CCCC1)C1C(c2ccc(C(F)(F)F)cc2)=Nc2ccccc2N1C(=O)c1ccco1 (configuration not stated) the results were S100A4 MyoIIA -1, E-selectin induc 1, HIV Env fusion -22, F508del corr -1 and FGF22 binding 0.
`CCS(=O)(=O)N1CCC2(CC1)CN(Cc1ccccc1OC)[C@H](CO)c1c2c2ccc(OC)cc2n1C` gave S100A4 MyoIIA 23, E-selectin induc 0, F508del corr -3 and FGF22 binding 0.
Cc1ccc(S(=O)(=O)N2CCN(C(=O)c3ccccc3OCc3c(C)noc3C)CC2)cc1 was read as S100A4 MyoIIA 1, E-selectin induc 0, HIV Env fusion 8, F508del corr -8 and FGF22 binding 0.

High-throughput results (PubChem BioAssay)
